Source: ChEMBL document CHEMBL1145100, “Structure-activity relationship of imidazo[1,2-a]pyridines as ligands for detecting beta-amyloid plaques in the brain” (J Med Chem, 2003)

Biological target: Amyloid-beta precursor protein (Homo sapiens, UniProt P05067)
Test: Inhibition constant against [125I]-7 (TZDM) binding to Amyloid beta 1-40 aggregates
Summary of the method: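 Abeta40 peptide aggregated at 0.5 mg/mL in pH 7.4 buffer (10 mM sodium phosphate, 1 mM EDTA), 37 °C for 36-42 h with shaking. Competition in 1 mL of 40% EtOH: fibrils 10-50 nM final, radiotracer 0.05 nM, inhibitors 10^-5 to 10^-10 M. Nonspecific binding with 2 µM thioflavin-T. Incubated 3 h at room temperature, then GF/B filtration with 10% ethanol washes and gamma counting. Ki from nonlinear regression.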

Amyloid-beta precursor protein, sequence (P05067 whole entry): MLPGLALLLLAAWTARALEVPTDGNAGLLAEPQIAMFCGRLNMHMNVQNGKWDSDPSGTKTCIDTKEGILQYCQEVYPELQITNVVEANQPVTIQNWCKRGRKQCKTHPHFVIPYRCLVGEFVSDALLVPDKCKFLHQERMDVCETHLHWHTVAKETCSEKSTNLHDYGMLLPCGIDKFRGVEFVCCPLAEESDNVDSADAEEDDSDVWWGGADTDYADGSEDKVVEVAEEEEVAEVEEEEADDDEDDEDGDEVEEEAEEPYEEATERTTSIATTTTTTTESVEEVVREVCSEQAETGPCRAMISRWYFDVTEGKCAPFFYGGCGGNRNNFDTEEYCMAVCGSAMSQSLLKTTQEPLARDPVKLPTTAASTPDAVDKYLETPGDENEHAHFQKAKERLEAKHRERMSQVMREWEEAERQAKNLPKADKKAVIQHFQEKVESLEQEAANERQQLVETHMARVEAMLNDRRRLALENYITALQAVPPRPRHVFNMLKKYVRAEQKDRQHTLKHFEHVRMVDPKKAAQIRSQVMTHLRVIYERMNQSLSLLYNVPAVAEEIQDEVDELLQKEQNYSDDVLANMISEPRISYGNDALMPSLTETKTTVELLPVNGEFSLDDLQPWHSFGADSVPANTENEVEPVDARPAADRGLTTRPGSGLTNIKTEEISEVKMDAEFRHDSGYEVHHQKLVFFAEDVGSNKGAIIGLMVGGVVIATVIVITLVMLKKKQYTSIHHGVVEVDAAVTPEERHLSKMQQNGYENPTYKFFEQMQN

Ki: > 1000 nM
SMILES: CNc1ccc(-c2cn3ccccc3n2)cc1
